# Data published in publication PMC2810141 (Biochemistry, 2008).
# Entries after “also recorded” stand apart in the source; their conditions may differ.
# How the values were obtained:
# human P4H [1] = molecular target: T1, human P4H (Homo sapiens, UniProt P13674); experiment: HPLC-based assay of P4H enzymatic activity; assay type: biochemical; conditions: for Product formation as substrate for P4H: HPLC (for Mtp also mass spectrometry), data not shown; for kcat/KM relative to that of the Pro-containing peptide / kcat / Km / kcat/KM / Substrate or Inhibitor: HPLC-based assay; for kcat / Km / kcat/KM / Substrate or Inhibitor: 5 min, 30 °C; for kcat / Km / kcat/KM: pH 7.8, P4H 90 nM, substrate 0.05–3 mM, mean ± SE of three replicates; for kcat / Km: Michaelis–Menten fit; for Substrate or Inhibitor: PEG-Gly–Tyr–Yaa–GlyOEt, 50 mM Tris–HCl pH 7.8, P4H 90 nM, α-ketoglutarate 500 μM
# Procedure, shortened: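 Human P4H from a previously reported preparation at 90 nM, in 50 mM Tris–HCl pH 7.8 with BSA 1 mg/mL, catalase 100 μg/mL, DTT 100 μM, ascorbate 2 mM, FeSO4 50 μM and α-ketoglutarate 500 μM. Started with tetrapeptide (0.05–3 mM; ethanol stock), run 5 min at 30 °C, then boiled 60 s. Triplicates. C18 HPLC; substrate:product ratio from A214; Michaelis–Menten fit.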
# human P4H [2] = molecular target: T1, human P4H; experiment: [14C]CO2-release assay from [1-14C]α-ketoglutarate; assay type: biochemical; conditions: substrate at 10% of KM; duplicate
# Procedure, shortened: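 Release of [14C]CO2 from [1-14C]α-ketoglutarate. Component levels as in the HPLC assay, except P4H at 395 nM. Each peptide tested at 10% of its KM from the HPLC assay. Run in duplicate; the decarboxylation rate without peptide was subtracted. Rate (μM/min) expressed as % of the Pro-containing peptide.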
# P4H = conditions: binds to the enzyme, not hydroxylated; ref [33]; cited from earlier work
# T1 sequence (P13674 18-534): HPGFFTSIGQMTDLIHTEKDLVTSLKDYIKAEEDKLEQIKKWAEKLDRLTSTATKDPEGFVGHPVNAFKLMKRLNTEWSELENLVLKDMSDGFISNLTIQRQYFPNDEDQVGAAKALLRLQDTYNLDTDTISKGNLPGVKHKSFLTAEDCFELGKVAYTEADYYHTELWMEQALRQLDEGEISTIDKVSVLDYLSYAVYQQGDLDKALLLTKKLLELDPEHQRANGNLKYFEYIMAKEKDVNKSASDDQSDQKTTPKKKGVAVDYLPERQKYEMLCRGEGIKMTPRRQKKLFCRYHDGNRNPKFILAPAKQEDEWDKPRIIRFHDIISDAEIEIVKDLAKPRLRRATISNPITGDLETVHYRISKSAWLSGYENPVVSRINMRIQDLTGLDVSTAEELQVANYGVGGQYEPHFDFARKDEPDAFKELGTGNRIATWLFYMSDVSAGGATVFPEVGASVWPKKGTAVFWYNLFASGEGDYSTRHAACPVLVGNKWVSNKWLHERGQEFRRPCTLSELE
# T1 sequence (P07237 18-508 partner): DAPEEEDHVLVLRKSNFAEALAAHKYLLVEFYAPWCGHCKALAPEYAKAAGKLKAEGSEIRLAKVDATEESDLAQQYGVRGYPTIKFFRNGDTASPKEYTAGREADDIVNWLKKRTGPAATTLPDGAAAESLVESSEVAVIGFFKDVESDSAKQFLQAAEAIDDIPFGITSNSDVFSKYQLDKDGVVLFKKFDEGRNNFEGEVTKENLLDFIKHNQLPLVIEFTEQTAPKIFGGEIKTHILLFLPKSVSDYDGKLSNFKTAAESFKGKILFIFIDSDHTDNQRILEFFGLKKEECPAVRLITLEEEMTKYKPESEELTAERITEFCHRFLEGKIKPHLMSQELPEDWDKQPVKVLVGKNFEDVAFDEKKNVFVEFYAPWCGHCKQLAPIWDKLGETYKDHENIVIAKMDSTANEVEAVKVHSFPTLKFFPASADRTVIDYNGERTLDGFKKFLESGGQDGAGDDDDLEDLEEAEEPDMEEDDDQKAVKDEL
Product formation as substrate for P4H (human P4H [1]),Substance,kcat/KM relative to that of the Pro-containing peptide (human P4H [1]) [%],kcat (human P4H [1]) [s⁻¹],Km (human P4H [1]; SEM) [µM],kcat (human P4H [1]; SEM) [s⁻¹],kcat/KM (human P4H [1]),Substrate or Inhibitor (human P4H [1]),% of Pro (rate of CO2 release) (human P4H [2]) [%],kcat/KM relative to that for dansyl-Gly–Phe–Pro–GlyOEt (human P4H [1]; comparator value from ref [18]) [fold],Inhibition of P4H enzymatic activity (P4H)
,PEG-Gly–Tyr–Thp–GlyOEt,12,,6400 ± 1400,7.83 ± 0.983,1.2 ± 0.3 10^3 M^−1s^−1,Substrate,6,,
No product was detected,Cbz-Gly–Tyr–Mtp–GlyOEt,,,,,,Neither,,,
not found to be a substrate,PEG-Gly–Tyr–Kep–GlyOEt,,,,,,neither substrates nor inhibitors; also recorded: Neither,,,
,PEG-Gly–Tyr–Pro–GlyOEt,,6,580 ± 30,6 ± 0.12,10 ± 0.6 10^3 M^−1s^−1,Substrate,100,3,
,polyproline,,,,,,,,,competitive inhibitor

Substance,Product formation as substrate for P4H (human P4H [1]),kcat/KM relative to that of the Pro-containing peptide (human P4H [1]) [%],kcat (human P4H [1]) [s⁻¹],Km (human P4H [1]; SEM) [µM],kcat (human P4H [1]; SEM) [s⁻¹],kcat/KM (human P4H [1]),Substrate or Inhibitor (human P4H [1]),% of Pro (rate of CO2 release) (human P4H [2]) [%],kcat/KM relative to that for dansyl-Gly–Phe–Pro–GlyOEt (human P4H [1]; comparator value from ref [18]) [fold],Inhibition of P4H enzymatic activity (P4H)
PEG-Gly–Tyr–flp–GlyOEt,No product formation was detected,27,4.17,1600 ± 300,4.17 ± 0.35,2.7 ± 0.5 10^3 M^−1s^−1,Substrate,26,,
